What was measured:
[1] = Inhibition of dipeptidyl amino peptidase activity in rat brain with 10 nM [3H]Leu-enkephalin as substrate; format: tissue-based
Outline: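 Membrane-bound dipeptidylaminopeptidase purified from rat brain. Preincubated 15 min at 25 °C in 50 mM Tris-HCl with or without inhibitor. […] IC50 by log-probit over five inhibitor concentrations; mean ± SEM, three independent experiments.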

Mus musculus = test: Analgesic effect when injected intracerebroventricularly at 50 (microg); format: functional
Outline: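 Male Swiss mice (23–25 g), icv dose of 50 μg in 10 μL saline, n = 10 per group. Hot plate at 55 ± 0.5 °C; jump latency read 15 min after injection, cutoff 240 s. Compared with vehicle controls by ANOVA and Bonferroni test. % analgesia = (experimental − control latency)/(240 s − control latency).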

Aminopeptidase N = target: T1, Aminopeptidase N (Sus scrofa, UniProt P15145); test: Inhibition of Aminopeptidase N activity in pig kidney with 10 nM [3H]Leu-enkephalin as substrate; format: tissue-based
T1 sequence (P15145 whole entry): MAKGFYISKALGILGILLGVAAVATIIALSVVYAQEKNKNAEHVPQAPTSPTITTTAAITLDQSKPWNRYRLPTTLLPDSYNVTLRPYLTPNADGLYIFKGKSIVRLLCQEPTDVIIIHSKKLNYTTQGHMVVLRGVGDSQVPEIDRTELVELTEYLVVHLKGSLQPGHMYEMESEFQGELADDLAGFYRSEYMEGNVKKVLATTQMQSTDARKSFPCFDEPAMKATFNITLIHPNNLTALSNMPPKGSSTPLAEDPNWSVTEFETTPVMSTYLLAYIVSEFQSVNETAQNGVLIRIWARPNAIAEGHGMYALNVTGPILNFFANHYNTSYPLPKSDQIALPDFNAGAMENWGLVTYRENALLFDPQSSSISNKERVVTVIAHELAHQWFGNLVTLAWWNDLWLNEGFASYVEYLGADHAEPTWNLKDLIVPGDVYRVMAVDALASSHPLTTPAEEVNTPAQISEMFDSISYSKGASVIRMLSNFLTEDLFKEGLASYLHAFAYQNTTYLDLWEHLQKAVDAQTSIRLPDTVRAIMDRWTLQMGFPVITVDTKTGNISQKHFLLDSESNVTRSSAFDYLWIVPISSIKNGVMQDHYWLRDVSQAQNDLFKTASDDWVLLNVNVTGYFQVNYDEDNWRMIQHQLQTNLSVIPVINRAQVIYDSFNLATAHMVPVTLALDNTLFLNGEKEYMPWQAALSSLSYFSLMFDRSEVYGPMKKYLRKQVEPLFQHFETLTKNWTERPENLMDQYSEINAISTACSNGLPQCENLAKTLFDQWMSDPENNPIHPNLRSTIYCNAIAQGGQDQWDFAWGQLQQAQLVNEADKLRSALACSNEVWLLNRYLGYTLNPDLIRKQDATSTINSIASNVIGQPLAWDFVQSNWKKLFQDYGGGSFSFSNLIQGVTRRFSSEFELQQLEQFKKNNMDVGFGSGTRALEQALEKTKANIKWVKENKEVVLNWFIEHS
Outline: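 Commercial aminopeptidase N, used unpurified. Enzyme preincubated 15 min at 25 °C with or without rising inhibitor concentrations in 50 mM Tris-HCl. [3H]Leu-enkephalin (Km 50 μM) added to 10 nM final. Stopped after 30 min with HCl; tritiated metabolites separated on polystyrene beads. IC50 from log-probit of five concentrations, mean ± SEM of three independent experiments.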

Neprilysin = target: T2, Neprilysin (Oryctolagus cuniculus, UniProt P08049); test: Inhibition of neutral endopeptidase activity in rabbit kidney with 20 nM [3H]D-Ala2-Leu-enkephalin as substrate
T2 sequence (P08049 whole entry): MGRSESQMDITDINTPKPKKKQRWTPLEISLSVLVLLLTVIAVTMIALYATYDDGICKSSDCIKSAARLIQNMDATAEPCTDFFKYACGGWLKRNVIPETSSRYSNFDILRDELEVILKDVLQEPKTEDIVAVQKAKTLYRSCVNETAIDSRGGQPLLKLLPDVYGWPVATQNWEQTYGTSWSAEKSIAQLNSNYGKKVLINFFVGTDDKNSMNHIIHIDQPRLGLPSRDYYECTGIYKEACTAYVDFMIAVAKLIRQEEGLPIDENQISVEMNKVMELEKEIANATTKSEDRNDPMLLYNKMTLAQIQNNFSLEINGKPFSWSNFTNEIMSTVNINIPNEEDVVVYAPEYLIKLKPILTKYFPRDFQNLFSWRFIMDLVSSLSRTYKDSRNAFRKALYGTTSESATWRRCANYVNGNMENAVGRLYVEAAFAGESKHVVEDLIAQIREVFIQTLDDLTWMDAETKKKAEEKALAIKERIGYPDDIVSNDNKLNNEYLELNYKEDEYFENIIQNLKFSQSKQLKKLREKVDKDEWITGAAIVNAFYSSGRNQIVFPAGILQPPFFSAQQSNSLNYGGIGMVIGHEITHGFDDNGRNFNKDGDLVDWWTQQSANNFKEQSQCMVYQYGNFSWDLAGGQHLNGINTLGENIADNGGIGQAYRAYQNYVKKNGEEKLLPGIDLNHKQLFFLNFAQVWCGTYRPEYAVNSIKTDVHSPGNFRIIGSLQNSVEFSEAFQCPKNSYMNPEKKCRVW
Outline: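 NEP purified to homogeneity from rabbit kidney, 1 pmol/100 μL final, preincubated 15 min at 25 °C in 50 mM Tris-HCl with or without inhibitor. [3H]-D-Ala2-Leu-enkephalin (Km 30 μM) added at 20 nM final. Reaction stopped at 30 min with 0.5 M HCl; products separated on polystyrene beads. IC50 from log-probit of five concentrations, mean ± SEM of three experiments.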

Row | Compound | IC50 [1] [nM] | IC50 (Aminopeptidase N) [nM] | IC50 (Neprilysin) [nM] | Analgesia (Mus musculus) [%] | Latency time (Mus musculus) [s]
1 | O=C(O)CCNC(=O)C(CC(=O)NO)Cc1ccccc1 (configuration not stated) | 36 | 670 | 2.4 | 21.5 | 125.3
2 | O=C(O)CNC(=O)C(CC(=O)NO)Cc1ccccc1 (configuration not stated) | 21 | 2000 |  |  | 
3 | O=C(O)C[C@H](Cc1ccccc1)NC(=O)[C@H](CC(=O)NO)Cc1ccccc1 | 28.5 | 1430 | 7.6 |  | 
4 | O=C(O)C[C@H](Cc1ccccc1)NC(=O)[C@@H](CC(=O)NO)Cc1ccccc1 (racemic) | 0.46 | 22.5 | 3 | 68.2 | 193.7
5 | CC(CC(=O)O)NC(=O)C(CC(=O)NO)Cc1ccccc1 (stereo in doubt; C) | 0.9 | 350 | 1.7 |  | 
6 | O=C(CC(Cc1ccccc1)C(=O)NC(Cc1ccccc1)C(=O)O)NO (configuration not stated) |  | 130 |  |  | 
7 | CC(NC(=O)C(CC(=O)NO)Cc1ccccc1)C(C)C(=O)O (stereo in doubt; 11B) | 17.5 |  | 13 |  | 
8 | CC(CC(=O)O)NC(=O)C(CC(=O)NO)Cc1ccccc1 (stereo in doubt; 6) | 10 | 445 | 2 | 20.5 | 124
9 | C[C@H](NC(=O)[C@@H](CC(=O)NO)Cc1ccccc1)C(=O)O [KELATORPHAN] |  |  |  | 50 | 167.2
10 | CC(CNC(=O)C(CC(=O)NO)Cc1ccccc1)C(=O)O (configuration not stated) | 23 | 360 | 2.3 | 46.6 | 162.3

The remaining compounds from weak to strong by IC50 [1], led by results:

Row | IC50 [1] [nM] | IC50 (Aminopeptidase N) [nM] | IC50 (Neprilysin) [nM] | Compound | Analgesia (Mus musculus) [%] | Latency time (Mus musculus) [s]
11 | 250 | 500 | 51.5 | O=C(O)CCCCNC(=O)C(CC(=O)NO)Cc1ccccc1 (configuration not stated) |  | 
12 | 150 | 1500 | 27.5 | O=C(O)CCCNC(=O)C(CC(=O)NO)Cc1ccccc1 (configuration not stated) |  | 
13 | 10.5 |  | 26.5 | CC(NC(=O)C(CC(=O)NO)Cc1ccccc1)C(C)C(=O)O (stereo in doubt; 11A) |  | 
14 | 7.2 | 400 | 3 | O=C(O)C[C@H](NC(=O)[C@H](CC(=O)NO)Cc1ccccc1)c1ccccc1 |  | 
15 | 2.6 | 32.5 | 2.9 | O=C(O)C[C@H](NC(=O)[C@@H](CC(=O)NO)Cc1ccccc1)c1ccccc1 (racemic) | 62.1 | 184.8
16 | 2.5 | 71.5 | 1.8 | O=C(CC(Cc1ccccc1)C(=O)NCC(Cc1ccccc1)C(=O)O)NO (configuration not stated) | 39.4 | 151.8
17 | 2.3 | 120 | 150 | CN(C(=O)C(CC(=O)NO)Cc1ccccc1)C(Cc1ccccc1)C(=O)O (configuration not stated) |  | 
